We go through six compounds from ChEMBL document CHEMBL4196194, “De Novo Design of α-Helical Lipopeptides Targeting Viral Fusion Proteins: A Promising Strategy for Relatively Broad-Spectrum Antiviral Drug Discovery” (J Med Chem, 2018).

Each structure is given as a SMILES string. Calls of active or inactive are those of the source. The rule behind the calls is not given here. Where a SMILES comes first, the peptide text is derived from it. [ ]: non-standard residue; d: D form. The star is where a group is joined. Palmitoyl = CCCCCCCCCCCCCCCC(=O)*; βAla = NCCC(=O)O Some results are limits rather than exact numbers.

Data set [1] relates to Influenza A virus. The data set can be described thus: Inhibition of influenza A virus infected in MDCK cells assessed as inhibition of viral load treated with compound at 0 to 2 hrs post-infection by RT-qPCR method based time of addition assay. It counts as functional. The essentials: (§1)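 MDCK cells (2.0 × 10^5/well) washed with PBS, virus adsorbed (MOI 0.05) 60 min at 4 °C, washed, then compound present only during 0–10, 0–2, 2–5, 5–8 or 8–10 h postinfection; cultured in fresh medium to 10 h, total RNA extracted, viral load by absolute one-step RT-qPCR; triplicate, versus PBS control.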

Data set [2] relates to Influenza A virus. As to the kind of experiment: Antiviral activity against influenza A virus assessed as inhibition of viral replicon activity incubated for 30 hrs by firefly luciferase reporter gene assay. It counts as functional, organism-based. The essentials: (§2)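 HEK293T cells (2.5 × 10^4/well) transfected with plasmids for NP, PB1, PB2, PA plus p0LN-S-Luc firefly and pRL-SV40 Renilla reporters; serially diluted compound added 6 h post-transfection, luciferase read after 30 h by Dual-Glo. Activity = firefly/Renilla ratio; % inhibition normalized to positive and negative controls, curve-fitted; three independent measurements.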

For data set [3], the system named is Influenza A virus. The settings on record: Hong Kong/8/1968(H3N2), 0.1 to 1000 uM.
Data set [4] deals with Influenza A virus. The note with it: A/Puerto Rico/8/1934(H1N1), 0.1 to 1000 uM.
Data set [5] has as its system Influenza A virus. The data set can be described thus: Inhibition of influenza A virus infected in MDCK cells assessed as inhibition of viral load treated with compound at 2 to 5 hrs post-infection by RT-qPCR method based time of addition assay. It counts as functional, organism-based. The essentials: as §1
A general note: Real-time PCR tracks product formation cycle by cycle.

The subject of data set [6] is Influenza A virus. As to the kind of experiment: Inhibition of influenza A virus infected in MDCK cells assessed as inhibition of viral load treated with compound at 0 to 10 hrs post-infection by RT-qPCR method based time of addition assay. It is filed as functional. Summed up: as §1
Data set [7] deals with Influenza A virus. The data set can be described thus: Inhibition of influenza A virus infected in MDCK cells assessed as inhibition of viral load treated with compound at 5 to 8 hrs post-infection by RT-qPCR method based time of addition assay. It counts as functional, organism-based. The essentials:
as §1

For data set [8], the system named is Influenza A virus. The data set can be described thus: Antiviral activity against Influenza A virus (A/Puerto Rico/8/1934(H1N1)) infected in HEK293T cells assessed as inhibition of viral replicon activity up to 20 uM incubated for 30 hrs by dual-Glo luciferase assay. It is filed as functional, organism-based. Summed up:
as §2
In general terms: Replicon systems follow genome replication, usually without infectious particles.

Data set [9] can be described thus: Cytotoxicity in human HuH7 cells assessed as reduction in cell viability incubated for 48 hrs by CCK8 assay. It counts as cell-based, Huh-7. The essentials: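 Huh-7 cells (1 × 10^5 cells/mL suspension seeded) grown 12 h at 37 °C, 5% CO2, then serially diluted peptide added for 48 h; untreated blank and Triton X-100 controls. CCK-8 added for 2 h, absorbance at 450 nm.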

For data set [10], the system named is Influenza A virus. As to the kind of experiment: Antiviral activity against influenza A virus Hong Kong/8/1968(H3N2) infected in HEK293T cells assessed as inhibition of viral replicon activity up to 20 uM incubated for 30 hrs by dual-Glo luciferase assay. It is filed as functional, organism-based. Summed up:
as §2

Data set [11] can be described thus: Inhibition of MERS-CoV spike protein-mediated cell-cell fusion in 293T/MERS/EGPF cells assessed as reduction in cell fusion incubated for 4 hrs by inverted fluorescence microscopy. It counts as cell-based, Middle East respiratory syndrome-related coronavirus. The essentials: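 Huh-7 cells expressing DPP4 plated 5 × 10^4/well, 5 h at 37 °C; serially diluted peptide added, then 293T cells carrying MERS-CoV S and EGFP (or EGFP-only control cells), 1 × 10^4/well. After 4 h coculture at 37 °C, fused and unfused effector cells counted by fluorescence microscopy.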

Data set [12] can be described thus: Cytotoxicity in MDCK cells assessed as reduction in cell viability incubated for 72 hrs by cell-titer-Glo cell viability assay. It is filed as cell-based, Canis lupus familiaris. The settings on record: dog.
The test system of data set [13] is Influenza A virus. The data set can be described thus: Antiviral activity against Influenza A virus (A/Puerto Rico/8/1934(H1N1)) infected in HEK293T cells assessed as inhibition of viral replicon activity incubated for 30 hrs by dual-Glo luciferase assay. It is filed as functional, organism-based. The note with it: HEK-293T. The essentials:
as §2

For data set [14], the system named is Influenza A virus. As to the kind of experiment: Antiviral activity against influenza A virus assessed as inhibition of viral replicon activity up to 100 uM incubated for 30 hrs by firefly luciferase reporter gene assay. It counts as functional, organism-based. Summed up:
as §2

The test system of data set [15] is Influenza A virus. As to the kind of experiment: Antiviral activity against influenza A virus Hong Kong/8/1968(H3N2) infected in HEK293T cells assessed as inhibition of viral replicon activity incubated for 30 hrs by dual-Glo luciferase assay. The note with it: HEK-293T. It is filed as functional, organism-based. The essentials:
as §2

As for `NC(=O)c1nc(F)cnc1O`, the inhibition entry in the data set with Influenza A virus [1], in the data set on Influenza A virus [5], with Influenza A virus [6] and in the data set on Influenza A virus [7] was “Active” each time. Also, in the data set with Influenza A virus [2], the half-maximal inhibitory concentration (IC50) was 26.2 µM. For the same compound, the inhibition entry in the data set on Influenza A virus [2] is “Dose-dependent effect”. Also, the inhibition result with Influenza A virus [3] and in the data set with Influenza A virus [4] was “inactive” throughout.
With `CC[C@H](C)[C@H](NC(=O)[C@H](Cc1ccc(O)cc1)NC(=O)[C@H](CO)NC(=O)[C@H](CCC(=O)O)NC(=O)[C@H](CCC(=O)O)NC(=O)[C@H](CC(C)C)NC(=O)[C@H](CCCCN)NC(=O)[C@H](CCCCN)NC(=O)[C@@H](NC(=O)[C@@H](NC(=O)[C@H](CCC(=O)O)NC(=O)[C@H](CCC(=O)O)NC(=O)[C@H](CC(C)C)NC(=O)[C@H](CCCCN)NC(=O)[C@H](CCCCN)NC(=O)[C@H](CCSC)NC(=O)[C@H](CCC(=O)O)NC(=O)[C@H](Cc1ccc(O)cc1)NC(=O)[C@H](CCC(=O)O)NC(=O)[C@H](CC(C)C)NC(=O)[C@H](CC(=O)O)NC(=O)[C@H](CC(C)C)NC(=O)[C@H](CC(C)C)NC(=O)[C@@H](NC(=O)[C@@H](NC(=O)[C@H](CC(N)=O)NC(=O)[C@@H](NC(=O)[C@H](CCC(N)=O)NC(=O)[C@@H](NC(=O)[C@H](CC(C)C)NC(=O)[C@H](CO)NC(C)=O)[C@@H](C)O)[C@@H](C)CC)[C@@H](C)O)[C@@H](C)O)C(C)C)C(C)C)C(=O)N[C@@H](CC(=O)O)C(=O)N[C@@H](CC(C)C)C(=O)N[C@@H](CCCCN)C(=O)N[C@@H](CCC(=O)O)C(=O)N[C@@H](CC(C)C)C(N)=O`, the outcome in the data set on Influenza A virus [8] and in the data set with Influenza A virus [10] was inactive. Also, the 50% cytotoxic concentration (CC50) at 48 h in [9] is more than 100 µM. In addition, the EC50 in data set [11] was 0.15 µM.
In the case of `CCCCCCCCCCCCCCCC(=O)NCCCC[C@H](NC(=O)CCNC(=O)[C@H](CCCCN)NC(=O)[C@H](CCCCN)NC(=O)[C@H](CO)NC(=O)[C@H](Cc1ccccc1)NC(=O)[C@H](CCC(=O)O)NC(=O)[C@H](CCC(=O)O)NC(=O)[C@H](Cc1ccccc1)NC(=O)[C@H](CCCCN)NC(=O)[C@H](CCCCN)NC(=O)[C@H](CO)NC(=O)[C@H](Cc1ccccc1)NC(=O)[C@H](CCC(=O)O)NC(=O)[C@H](CCC(=O)O)NC(=O)[C@H](Cc1ccccc1)NC(=O)[C@H](CCCCN)NC(=O)[C@H](CCCCN)NC(=O)[C@H](CO)NC(=O)[C@H](Cc1ccccc1)NC(=O)[C@H](CCC(=O)O)NC(=O)[C@H](CCC(=O)O)NC(=O)[C@H](Cc1ccccc1)NC(=O)[C@H](CCCCN)NC(=O)[C@H](CCCCN)NC(=O)[C@H](CO)NC(=O)[C@H](Cc1ccccc1)NC(=O)[C@H](CCC(=O)O)NC(=O)[C@H](CCC(=O)O)NC(=O)[C@H](Cc1ccccc1)NC(=O)[C@H](CCCCN)NC(=O)[C@H](CCCCN)NC(=O)[C@H](CO)NC(=O)[C@H](Cc1ccccc1)NC(=O)[C@H](CCC(=O)O)NC(=O)[C@H](CCC(=O)O)NC(=O)[C@H](Cc1ccccc1)NC(C)=O)C(N)=O` (Ac-FEEFSKKFEEFSKKFEEFSKKFEEFSKKFEEFSKK[βAla]K(Palmitoyl)-NH2), the CC50 at 48 h in [9] is more than 100 µM. For the same compound, the half-maximal effective concentration (EC50) in data set [11] amounted to 3.11 µM.
Regarding `CCCCCCCCCCCCCCCC(=O)NCCCC[C@H](NC(=O)CCNC(=O)[C@H](CCCCN)NC(=O)[C@H](CCCCN)NC(=O)[C@H](CO)NC(=O)[C@@H](NC(=O)[C@H](CCC(=O)O)NC(=O)[C@H](CCC(=O)O)NC(=O)[C@@H](NC(=O)[C@H](CCCCN)NC(=O)[C@H](CCCCN)NC(=O)[C@H](CO)NC(=O)[C@@H](NC(=O)[C@H](CCC(=O)O)NC(=O)[C@H](CCC(=O)O)NC(=O)[C@@H](NC(=O)[C@H](CCCCN)NC(=O)[C@H](CCCCN)NC(=O)[C@H](CO)NC(=O)[C@@H](NC(=O)[C@H](CCC(=O)O)NC(=O)[C@H](CCC(=O)O)NC(=O)[C@@H](NC(=O)[C@H](CCCCN)NC(=O)[C@H](CCCCN)NC(=O)[C@H](CO)NC(=O)[C@@H](NC(=O)[C@H](CCC(=O)O)NC(=O)[C@H](CCC(=O)O)NC(=O)[C@@H](NC(=O)[C@H](CCCCN)NC(=O)[C@H](CCCCN)NC(=O)[C@H](CO)NC(=O)[C@@H](NC(=O)[C@H](CCC(=O)O)NC(=O)[C@H](CCC(=O)O)NC(=O)[C@@H](NC(C)=O)[C@@H](C)CC)[C@@H](C)CC)[C@@H](C)CC)[C@@H](C)CC)[C@@H](C)CC)[C@@H](C)CC)[C@@H](C)CC)[C@@H](C)CC)[C@@H](C)CC)[C@@H](C)CC)C(N)=O` (Ac-IEEISKKIEEISKKIEEISKKIEEISKKIEEISKK[βAla]K(Palmitoyl)-NH2), in [12], the CC50 at 72 h was more than 100 µM.
For `CCCCCCCCCCCCCCCC(=O)NCCCC[C@H](NC(=O)CCNC(=O)[C@H](CCCCN)NC(=O)[C@H](CCCCN)NC(=O)[C@H](Cc1ccc(O)cc1)NC(=O)[C@@H](NC(=O)[C@H](CCC(=O)O)NC(=O)[C@H](CCC(=O)O)NC(=O)[C@@H](NC(=O)[C@H](CCCCN)NC(=O)[C@H](CCCCN)NC(=O)[C@H](Cc1ccc(O)cc1)NC(=O)[C@@H](NC(=O)[C@H](CCC(=O)O)NC(=O)[C@H](CCC(=O)O)NC(=O)[C@@H](NC(=O)[C@H](CCCCN)NC(=O)[C@H](CCCCN)NC(=O)[C@H](Cc1ccc(O)cc1)NC(=O)[C@@H](NC(=O)[C@H](CCC(=O)O)NC(=O)[C@H](CCC(=O)O)NC(=O)[C@@H](NC(=O)[C@H](CCCCN)NC(=O)[C@H](CCCCN)NC(=O)[C@H](Cc1ccc(O)cc1)NC(=O)[C@@H](NC(=O)[C@H](CCC(=O)O)NC(=O)[C@H](CCC(=O)O)NC(=O)[C@@H](NC(=O)[C@H](CCCCN)NC(=O)[C@H](CCCCN)NC(=O)[C@H](Cc1ccc(O)cc1)NC(=O)[C@@H](NC(=O)[C@H](CCC(=O)O)NC(=O)[C@H](CCC(=O)O)NC(=O)[C@@H](NC(C)=O)[C@@H](C)CC)[C@@H](C)CC)[C@@H](C)CC)[C@@H](C)CC)[C@@H](C)CC)[C@@H](C)CC)[C@@H](C)CC)[C@@H](C)CC)[C@@H](C)CC)[C@@H](C)CC)C(N)=O` (Ac-IEEIYKKIEEIYKKIEEIYKKIEEIYKKIEEIYKK[βAla]K(Palmitoyl)-NH2), the CC50 at 72 h in [12] was more than 100 µM.
As to `CCOC(=O)C1=C[C@@H](OC(CC)CC)[C@H](NC(C)=O)[C@@H](N)C1` [OSELTAMIVIR], the values for the half-maximal effective concentration (EC50) in the data set on Influenza A virus [13] and in the data set on Influenza A virus [15] were 1.48 µM and 0.01 µM, respectively. For the same compound, the inhibition result with Influenza A virus [14] was “inactive”. Also, the 50% cytotoxic concentration (CC50) at 72 h in data set [12] was more than 100 µM.

For orientation: IC50 means the concentration at which inhibition is half-maximal. As a reminder, the CC50 is the concentration giving 50% cytotoxicity. Broadly, the EC50 is the concentration giving half of the maximal effect.
